Measurements from ChEMBL document CHEMBL4814034, “Discovery of N-amido-phenylsulfonamide derivatives as novel microsomal prostaglandin E2 synthase-1 (mPGES-1) inhibitors” (Bioorg Med Chem Lett, 2021).

Legend:
Prostaglandin E synthase [1] = molecular target: T1, Prostaglandin E synthase (Homo sapiens, UniProt O14684); test: Inhibition of mPGES-1 in human A549 cells assessed as reduction in IL-1beta stimulated PGE2 production incubated for 24 hrs by EIA; assay type: cell-based
T1 sequence (O14684 whole entry): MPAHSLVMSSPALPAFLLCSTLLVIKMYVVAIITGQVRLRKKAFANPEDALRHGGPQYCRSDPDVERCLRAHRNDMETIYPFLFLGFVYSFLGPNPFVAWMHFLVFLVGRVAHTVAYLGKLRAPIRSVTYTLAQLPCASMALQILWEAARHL

Prostaglandin E synthase [2] = molecular target: T1, Prostaglandin E synthase; test: Inhibition of mPGES-1 activity in IL-1beta stimulated human A549 cells microsomes assessed as reduction in PGE2 production preincubated for 15 mins followed by PGH2 addition and measured after 1 mins by EIA; set-up: species or system Microsome
Summary of the method: (§1)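 Cell-free mPGES-1 assay using microsomal preparation from IL-1β-stimulated A549 cells. Preincubated with compounds or DMSO vehicle for 15 min on ice, then reacted 1 min with substrate. PGE2 production measured by EIA kit. Remaining activity expressed as % of control, mean ± SDs (n = 3).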

A549 = test: Cytotoxicity against human A549 cells assessed as cell viability incubated for 24 hrs in presence of IL-1beta by MTT assay; assay type: cell-based; conditions: a549, 24 h
Summary of the method: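 A549 cells exposed to compounds at 1 µM with interleukin-1β (1 ng/mL) for 24 h; viability read by MTT assay.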

CYP2C9 = CYP2C9 (Homo sapiens, UniProt P11712); test: Inhibition of CYP2C9 in human liver microsomes assessed as enzyme remaining activity at 10 uM using diclofenac as substrate incubated for 20 mins in presence of NADPH by LC-MS/MS analysis relative to control; assay type: ADME; conditions: probe diclofenac, read-out: Activity
CYP2C9, sequence (P11712 whole entry): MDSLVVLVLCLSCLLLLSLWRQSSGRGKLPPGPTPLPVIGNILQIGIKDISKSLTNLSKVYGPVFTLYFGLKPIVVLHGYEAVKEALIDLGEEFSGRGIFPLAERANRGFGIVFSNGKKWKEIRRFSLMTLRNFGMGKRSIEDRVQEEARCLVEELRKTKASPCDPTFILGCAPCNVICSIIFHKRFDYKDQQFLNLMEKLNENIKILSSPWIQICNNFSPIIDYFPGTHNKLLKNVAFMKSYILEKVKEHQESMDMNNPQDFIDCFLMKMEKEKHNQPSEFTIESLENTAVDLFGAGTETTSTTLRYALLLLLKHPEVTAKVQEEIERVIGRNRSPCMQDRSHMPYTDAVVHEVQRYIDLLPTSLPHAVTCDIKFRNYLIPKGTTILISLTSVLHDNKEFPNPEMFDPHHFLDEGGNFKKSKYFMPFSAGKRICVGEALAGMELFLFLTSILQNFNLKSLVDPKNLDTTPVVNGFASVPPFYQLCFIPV
Summary of the method: (§2)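 CYP1A2, 2C9, 2C19, 2D6 and 3A4 activities measured with each compound at 10 µM; result given as % of control activity.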

[3] = molecular target: Voltage-gated inwardly rectifying potassium channel KCNH2 (Homo sapiens, UniProt Q12809); test: Binding affinity to human ERG
Voltage-gated inwardly rectifying potassium channel KCNH2, sequence (Q12809 whole entry): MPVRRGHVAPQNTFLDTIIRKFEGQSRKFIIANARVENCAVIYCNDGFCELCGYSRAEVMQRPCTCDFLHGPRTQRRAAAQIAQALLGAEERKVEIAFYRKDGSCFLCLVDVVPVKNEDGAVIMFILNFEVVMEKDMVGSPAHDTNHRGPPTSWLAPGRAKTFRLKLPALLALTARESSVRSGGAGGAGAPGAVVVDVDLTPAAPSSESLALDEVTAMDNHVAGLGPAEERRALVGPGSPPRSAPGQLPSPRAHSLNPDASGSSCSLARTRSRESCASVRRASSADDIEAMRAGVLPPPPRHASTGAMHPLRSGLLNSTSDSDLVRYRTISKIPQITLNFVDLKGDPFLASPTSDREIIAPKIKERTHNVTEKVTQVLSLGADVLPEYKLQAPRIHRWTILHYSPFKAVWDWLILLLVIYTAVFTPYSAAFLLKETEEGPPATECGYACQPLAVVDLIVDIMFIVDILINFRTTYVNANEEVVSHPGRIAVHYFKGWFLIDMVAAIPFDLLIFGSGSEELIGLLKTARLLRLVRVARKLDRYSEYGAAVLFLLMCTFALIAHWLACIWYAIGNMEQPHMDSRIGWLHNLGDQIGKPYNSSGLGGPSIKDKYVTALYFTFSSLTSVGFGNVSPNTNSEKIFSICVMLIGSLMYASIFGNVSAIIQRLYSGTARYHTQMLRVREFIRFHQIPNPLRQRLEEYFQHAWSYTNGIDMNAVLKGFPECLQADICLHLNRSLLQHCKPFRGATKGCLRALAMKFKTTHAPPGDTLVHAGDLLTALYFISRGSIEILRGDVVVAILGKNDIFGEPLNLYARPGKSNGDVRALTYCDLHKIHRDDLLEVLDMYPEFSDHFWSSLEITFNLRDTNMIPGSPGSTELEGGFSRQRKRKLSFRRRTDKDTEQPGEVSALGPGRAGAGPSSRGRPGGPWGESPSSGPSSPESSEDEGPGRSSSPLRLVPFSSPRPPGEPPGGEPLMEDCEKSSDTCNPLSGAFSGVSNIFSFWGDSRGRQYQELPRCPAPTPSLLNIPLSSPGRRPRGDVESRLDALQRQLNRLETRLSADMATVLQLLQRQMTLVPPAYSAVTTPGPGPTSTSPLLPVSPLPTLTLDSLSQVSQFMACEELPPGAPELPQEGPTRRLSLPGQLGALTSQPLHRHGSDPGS

[4] = Metabolic stability in dog liver microsomes assessed as parent compound remaining at 1 uM incubated for 30 mins in presence of NADPH by LC-MS/MS analysis; assay type: ADME, Canis lupus familiaris, Microsome; conditions: read-out: Stabilty
Summary of the method: (§3)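 Single-point metabolic stability in mouse, rat, dog and human liver microsomes. Compound at 1.0 µM incubated with 1.0 mg/mL protein at 37 °C for 30 min; % parent remaining reported.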

[5] = Stability in human plasma assessed as parent compound remaining at 10 uM after 30 mins by UPLC-MS analysis; assay type: ADME, cell-free; conditions: read-out: Stabilty
Summary of the method: (§4)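 Compounds at 10 µM incubated in human or rat plasma; % remaining after 30 min reported.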

CYP2C19 = CYP2C19 (Homo sapiens, UniProt P33261); test: Inhibition of CYP2C19 in human liver microsomes assessed as enzyme remaining activity at 10 uM using mephenytoin as substrate incubated for 20 mins in presence of NADPH by LC-MS/MS analysis relative to control; assay type: ADME; conditions: probe mephenytoin, read-out: Activity; summary of the method: as §2
CYP2C19, sequence (P33261 whole entry): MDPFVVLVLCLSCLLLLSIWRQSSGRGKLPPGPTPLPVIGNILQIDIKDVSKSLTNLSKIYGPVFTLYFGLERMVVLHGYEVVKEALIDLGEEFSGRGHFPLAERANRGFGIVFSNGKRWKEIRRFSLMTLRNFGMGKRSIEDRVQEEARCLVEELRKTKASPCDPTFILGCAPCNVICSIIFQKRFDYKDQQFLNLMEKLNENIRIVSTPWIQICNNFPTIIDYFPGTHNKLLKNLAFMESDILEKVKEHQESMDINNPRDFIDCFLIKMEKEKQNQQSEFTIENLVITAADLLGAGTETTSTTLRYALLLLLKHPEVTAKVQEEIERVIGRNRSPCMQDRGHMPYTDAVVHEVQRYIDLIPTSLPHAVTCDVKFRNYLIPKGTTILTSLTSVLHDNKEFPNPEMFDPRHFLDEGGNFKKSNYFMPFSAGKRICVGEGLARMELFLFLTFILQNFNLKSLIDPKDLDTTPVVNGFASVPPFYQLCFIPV

CYP2D6 = CYP2D6 (Homo sapiens, UniProt P10635); test: Inhibition of CYP2D6 in human liver microsomes assessed as enzyme remaining activity at 10 uM using bufuralol as substrate incubated for 20 mins in presence of NADPH by LC-MS/MS analysis relative to control; assay type: ADME; conditions: probe bufuralol, read-out: Activity; summary of the method: as §2
CYP2D6, sequence (P10635 whole entry): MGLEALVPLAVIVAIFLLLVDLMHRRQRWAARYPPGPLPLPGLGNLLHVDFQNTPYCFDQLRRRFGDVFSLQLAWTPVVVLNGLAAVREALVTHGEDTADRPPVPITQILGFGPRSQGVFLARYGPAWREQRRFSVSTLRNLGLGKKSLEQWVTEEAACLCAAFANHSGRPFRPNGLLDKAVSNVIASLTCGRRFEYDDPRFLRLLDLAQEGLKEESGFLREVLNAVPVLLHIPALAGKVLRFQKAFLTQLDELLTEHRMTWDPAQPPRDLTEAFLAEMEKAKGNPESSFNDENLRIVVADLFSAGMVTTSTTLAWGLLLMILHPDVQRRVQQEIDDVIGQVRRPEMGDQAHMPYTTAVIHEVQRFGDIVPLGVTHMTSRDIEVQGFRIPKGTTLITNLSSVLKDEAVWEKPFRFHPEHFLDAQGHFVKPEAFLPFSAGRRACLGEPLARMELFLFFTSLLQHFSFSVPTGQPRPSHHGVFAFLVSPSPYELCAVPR

CYP1A2 = molecular target: T2, CYP1A2 (Homo sapiens, UniProt P05177); test: Inhibition of CYP1A2 in human liver microsomes assessed as enzyme remaining activity at 10 uM using phenacetin as substrate incubated for 20 mins in presence of NADPH by LC-MS/MS analysis relative to control; assay type: ADME; conditions: probe phenacetin, read-out: Activity; summary of the method: as §2
T2 sequence (P05177 whole entry): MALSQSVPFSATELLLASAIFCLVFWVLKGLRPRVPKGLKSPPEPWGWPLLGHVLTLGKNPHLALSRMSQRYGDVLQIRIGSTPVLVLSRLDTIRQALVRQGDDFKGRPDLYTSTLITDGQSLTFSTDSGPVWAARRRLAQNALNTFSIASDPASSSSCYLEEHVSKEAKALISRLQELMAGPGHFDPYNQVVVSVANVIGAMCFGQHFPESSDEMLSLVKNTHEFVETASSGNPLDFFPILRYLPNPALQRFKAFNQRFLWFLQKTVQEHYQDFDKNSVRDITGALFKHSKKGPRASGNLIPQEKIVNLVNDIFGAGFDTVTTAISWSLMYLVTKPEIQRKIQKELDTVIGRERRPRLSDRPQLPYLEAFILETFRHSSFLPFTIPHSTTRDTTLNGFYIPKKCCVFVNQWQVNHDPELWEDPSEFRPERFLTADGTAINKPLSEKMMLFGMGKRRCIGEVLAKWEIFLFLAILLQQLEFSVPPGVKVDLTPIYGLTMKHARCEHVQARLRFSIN

[6] = Stability in rat plasma assessed as parent compound remaining at 10 uM after 30 mins by UPLC-MS analysis; assay type: ADME, cell-free; conditions: read-out: Stabilty; summary of the method: as §4
CYP3A4 = CYP3A4 (Homo sapiens, UniProt P08684); test: Inhibition of CYP3A4 in human liver microsomes assessed as enzyme remaining activity at 10 uM using testosterone as substrate incubated for 20 mins in presence of NADPH by LC-MS/MS analysis relative to control; assay type: ADME; conditions: probe testosterone, read-out: Activity; summary of the method: as §2
CYP3A4, sequence (P08684 whole entry): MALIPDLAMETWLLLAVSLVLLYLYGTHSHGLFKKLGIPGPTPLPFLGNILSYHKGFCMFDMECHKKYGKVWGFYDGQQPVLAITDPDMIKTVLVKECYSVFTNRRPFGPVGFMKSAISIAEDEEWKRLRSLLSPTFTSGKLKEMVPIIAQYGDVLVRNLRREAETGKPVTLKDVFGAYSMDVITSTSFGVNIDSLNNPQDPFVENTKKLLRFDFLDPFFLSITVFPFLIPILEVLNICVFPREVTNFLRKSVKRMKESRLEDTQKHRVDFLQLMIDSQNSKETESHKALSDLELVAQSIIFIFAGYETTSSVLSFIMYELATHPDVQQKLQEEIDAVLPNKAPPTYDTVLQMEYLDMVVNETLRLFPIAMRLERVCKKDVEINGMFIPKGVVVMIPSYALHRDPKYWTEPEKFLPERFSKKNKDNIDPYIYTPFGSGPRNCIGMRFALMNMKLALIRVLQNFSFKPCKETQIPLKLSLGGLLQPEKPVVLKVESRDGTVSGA

[7] = Metabolic stability in rat liver microsomes assessed as parent compound remaining at 1 uM incubated for 30 mins in presence of NADPH by LC-MS/MS analysis; assay type: ADME, Microsome; conditions: read-out: Stabilty; summary of the method: as §3
Prostaglandin E synthase [8] = molecular target: T3, Prostaglandin E synthase (Mus musculus, UniProt Q9JM51); test: Inhibition of mPGES-1 in mouse RAW264.7 cells assessed as reduction in LPS-stimulated PGE2 production; assay type: cell-based
T3 sequence (Q9JM51 whole entry): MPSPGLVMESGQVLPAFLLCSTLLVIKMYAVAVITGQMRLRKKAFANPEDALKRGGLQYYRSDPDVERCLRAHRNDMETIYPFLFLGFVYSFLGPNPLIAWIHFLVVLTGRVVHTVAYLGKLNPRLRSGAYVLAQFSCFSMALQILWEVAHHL

[9] = Metabolic stability in human liver microsomes assessed as parent compound remaining at 1 uM incubated for 30 mins in presence of NADPH by LC-MS/MS analysis; assay type: ADME, Microsome; conditions: read-out: Stabilty; summary of the method: as §3
[10] = Metabolic stability in mouse liver microsomes assessed as parent compound remaining at 1 uM incubated for 30 mins in presence of NADPH by LC-MS/MS analysis; assay type: ADME, Microsome; conditions: read-out: Stabilty; summary of the method: as §3
[11] = Selectivity index, ratio of IC50 for inhibition of mPGES-1 in human A549 cells assessed as reduction in IL-1beta stimulated PGI2 production to IC50 for inhibition of mPGES-1 in human A549 cells assessed as reduction in IL-1 beta stimulated PGE2 production
Prostaglandin E synthase [12] = molecular target: T1, Prostaglandin E synthase; test: Inhibition of mPGES-1 activity in IL-1beta stimulated human A549 cells by cell-free assay; summary of the method: as §1
[13] = molecular target: T4, Prostaglandin E synthase (Homo sapiens) (UniProt O14684); test: Potency index, ratio of MK886 IC50 to test compound IC50 for inhibition of mPGES-1 in human A549 cells microsomes; conditions: Microsome
T4 sequence (whole entry): T1 sequence (O14684 whole entry)

| SMILES | IC50 (Prostaglandin E synthase [1]) | IC50 (Prostaglandin E synthase [2]) | Activity (A549) | activity at 20 min, 10 µM (CYP2C9) | IC50 [3] | remaining at 0.5 h, 1 µM [4] | remaining at 0.5 h, 10 µM [5] | activity at 20 min, 10 µM (CYP2C19) | activity at 20 min, 10 µM (CYP2D6) | activity at 20 min, 10 µM (CYP1A2) | remaining at 0.5 h, 10 µM [6] | activity at 20 min, 10 µM (CYP3A4) | remaining at 0.5 h, 1 µM [7] | IC50 (Prostaglandin E synthase [8]) | remaining at 0.5 h, 1 µM [9] | remaining at 0.5 h, 1 µM [10] | Ratio IC50 [11] | IC50 (Prostaglandin E synthase [12]) | Ratio IC50 [13] |
| --- | --- | --- | --- | --- | --- | --- | --- | --- | --- | --- | --- | --- | --- | --- | --- | --- | --- | --- | --- |
| O=C(Oc1ccc(OCc2ccccc2)cc1)N(Nc1cccc(Cl)c1)S(=O)(=O)c1ccc(Cl)cc1 | 150 nM | > 30000 nM | > 1 µM |  |  |  |  |  |  |  |  |  |  |  |  |  |  |  |  |
| O=C(Oc1ccc(OCc2ccccc2)cc1)N(Nc1ccccc1)S(=O)(=O)c1ccc(Cl)cc1 | 190 nM | 610 nM | > 1 µM | 88.4% | 9600 nM | 48.5% | < 1% | 77.9% | 57.1% | 75.7% | < 1% | 73.6% | 16.3% | 60 nM | 66.6% | 42.2% |  |  |  |
| O=C(Oc1ccc(OCc2ccccc2)cc1)N(Cc1ccccc1)S(=O)(=O)c1ccc(Cl)cc1 | 160 nM |  | > 1 µM | 97% | 5200 nM | 37.7% | > 100% | 56.9% | > 100% | 99.4% | 2.1% | > 100% | 44.1% | 340 nM | 44.9% | 53.4% | 8 | 7370 nM |  |
| O=C(Nc1ccc(OCCCCc2ccccc2)cc1)N(Cc1ccccc1)S(=O)(=O)c1ccc(Cl)cc1 | 240 nM | 490 nM | > 1 µM | 99.9% | > 10000 nM | 86.4% | 45% | 8.7% | 98.8% | 69.4% | 1.3% | 92.5% | 74.5% |  | > 100% | 79% | 4 |  | 8 |
| O=C(Nc1ccc(OCc2ccccc2)cc1)N(Cc1ccccc1)S(=O)(=O)c1ccc(Cl)cc1 | 610 nM | > 30000 nM | > 1 µM |  |  |  |  |  |  |  |  |  |  |  |  |  |  |  |  |
| CC(C)c1ccc2c(c1)c(SC(C)(C)C)c(CC(C)(C)C(=O)O)n2Cc1ccc(Cl)cc1 |  |  | > 1 µM |  |  |  |  |  |  |  |  |  |  |  |  |  |  |  |  |
